Activity data for 3 compounds are collected here from ChEMBL document CHEMBL1629596, “Antileishmanial activity of 1,3,4-thiadiazolium-2-aminide in mice infected with Leishmania amazonensis” (Antimicrob Agents Chemother, 2009).

For data set [1], the system named is Leishmania amazonensis. The data set is described as follows: Antileishmanial activity against Leishmania amazonensis infected in CBA/J mouse assessed as reduction of parasite loads in spleen at 100 mg/kg/day, sc administered 4 weeks after infection 5 dose in a week for 4 weeks measured after 12 weeks. The class given is functional, organism-based. In short, it runs like this:
(§1)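 Mice were killed at week 12, 4 weeks after treatment ended. Popliteal lymph nodes and spleens were removed aseptically, weighed and homogenized in Schneider's medium + 10% fetal calf serum. Eight serial 1:10 dilutions were plated in triplicate and incubated at 26°C. Titer was the last dilution with ≥1 parasite by microscopy. Groups were seven mice.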

The subject of data set [2] is Leishmania amazonensis. The data set is described as follows: Antileishmanial activity against Leishmania amazonensis infected in CBA/J mouse assessed as reduction of lesion size at 100 mg/kg/day, sc administered 4 weeks after infection 5 dose in a week for 4 weeks measured after 12 weeks. The class given is functional, organism-based. The essentials:
(§2)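 Sc dosing started day 27 post-infection, 5 doses/week for 4 weeks. Controls got DMSO/PBS vehicle. Footpad swelling was followed to week 12 and recorded as infected-footpad thickness. Groups were seven mice, reported as mean with standard errors.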

In data set [3] the test system is Leishmania amazonensis. The data set is described as follows: Antileishmanial activity against Leishmania amazonensis infected in CBA/J mouse assessed as reduction of parasite loads in popliteal lymph nodes at 100 mg/kg/day, sc administered 4 weeks after infection 5 dose in a week for 4 weeks measured after 12 weeks. Conditions: Popliteal lymph node. The class given is functional, organism-based. The essentials: as §1

Data set [4] has as its system Leishmania amazonensis. Put plainly: Antileishmanial activity against Leishmania amazonensis infected in CBA/J mouse assessed as reduction of foot-pad thickness at 100 mg/kg/day, sc administered 4 weeks after infection 5 dose in a week for 4 weeks measured after 12 weeks. The class given is functional, organism-based. The essentials:
as §2

In data set [5] the test system is Leishmania amazonensis. Put plainly: Antileishmanial activity against Leishmania amazonensis infected in CBA/J mouse assessed as reduction of foot-pad thickness at 22 mg/kg/day, sc administered 4 weeks after infection 5 dose in a week for 4 weeks measured after 12 weeks. The class given is functional, organism-based. In short, it runs like this: (§3)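 Infected footpad thickness measured as lesion size, followed to week 12 postinfection. Subcutaneous dosing in DMSO/PBS vehicle began 27 days after infection, 5 doses a week for 4 weeks; controls received vehicle alone. Groups of seven mice, mean ± SEM.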

For data set [6], the system named is Leishmania amazonensis. Put plainly: Antileishmanial activity against Leishmania amazonensis infected in CBA/J mouse assessed as reduction of parasite loads in spleen at 22 mg/kg/day, sc administered 4 weeks after infection 5 dose in a week for 4 weeks measured after 12 weeks. The class given is functional, organism-based. In short, it runs like this: (§4)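 Week 12 postinfection (4 weeks after last dose): popliteal lymph nodes and spleens removed aseptically, weighed, homogenized in Schneider's medium + 10% FCS; eight 1:10 serial dilutions in triplicate, incubated at 26°C, read by inverted microscope; titer = last dilution with at least one parasite. Seven animals; subcutaneous dosing in DMSO/PBS, 5 doses/week for 4 weeks.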

For data set [7], the system named is Mus musculus. The data set is described as follows: Toxicity in CBA/J mouse assessed as change in neutrophils count at 22 mg/kg/day, sc administered 5 doses a week for 4 weeks (reference value: 19%). The class given is organism-based. The settings on record: in vivo, 672 h. Further details: route subcutaneous. In short, it runs like this: (§5)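 Uninfected mice dosed subcutaneously in DMSO/PBS, 5 doses/week; tail blood taken at week 4 of treatment. Total leukocytes counted in Neubauer chamber; lymphocyte, monocyte and neutrophil values given as percentages.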

Data set [8] has as its system Leishmania amazonensis. Put plainly: Antileishmanial activity against Leishmania amazonensis infected in macrophages assessed as nitric oxide release. The class given is functional, organism-based.
The subject of data set [9] is Mus musculus. Put plainly: Toxicity in CBA/J mouse assessed as change in lymphocytes count at 22 mg/kg/day, sc administered 5 doses a week for 4 weeks (reference value: 75%). The class given is organism-based. The settings on record: in vivo, 672 h. Also noted: route subcutaneous. In short, it runs like this: as §5
Data set [10] concerns Mus musculus. Put plainly: Toxicity in CBA/J mouse assessed as change in white blood cell count at 22 mg/kg/day, sc administered 5 doses a week for 4 weeks (reference value: 14 x 10^3 ul). The class given is organism-based. Also noted: route subcutaneous. The settings on record: in vivo, 672 h. In short, it runs like this:
as §5

Data set [11] has as its system Mus musculus. Put plainly: Toxicity in CBA/J mouse assessed as change in aspartate aminotransferase level at 22 mg/kg/day, sc administered 5 doses a week for 4 weeks (reference value: 51 +/- 6.8 U/ml). The class given is organism-based. Also noted: route subcutaneous. The settings on record: in vivo, 672 h.
In data set [12] the test system is Leishmania amazonensis. The data set is described as follows: Antileishmanial activity against Leishmania amazonensis infected in CBA/J mouse assessed as increase of nitric oxide production in lymph node cells at 22 mg/kg/day, sc administered 4 weeks after infection 5 dose in a week for 4 weeks measured after 12 weeks. The class given is functional, organism-based.

For data set [13], the system named is Mus musculus. Put plainly: Toxicity in CBA/J mouse assessed as change in monocytes count at 22 mg/kg/day, sc administered 5 doses a week for 4 weeks (reference value: 5%). The class given is organism-based. Also noted: route subcutaneous. The settings on record: in vivo, 672 h. In short, it runs like this: as §5
Data set [14] concerns Mus musculus. Put plainly: Toxicity in CBA/J mouse assessed as change in body weight at 22 mg/kg/day, sc administered 5 doses a week for 4 weeks (reference value: 25 g). The class given is organism-based. Further details: route subcutaneous. The settings on record: in vivo, 672 h.
Data set [15] relates to Leishmania amazonensis. The data set is described as follows: Antileishmanial activity against Leishmania amazonensis infected in CBA/J mouse assessed as reduction of parasite loads in popliteal lymph nodes at 22 mg/kg/day, sc administered 4 weeks after infection 5 dose in a week for 4 weeks measured after 12 weeks. The class given is functional, organism-based. The settings on record: Popliteal lymph node. In short, it runs like this:
as §4

The test system of data set [16] is Mus musculus. The data set is described as follows: Toxicity in CBA/J mouse assessed as change in alanine aminotransferase level at 22 mg/kg/day, sc administered 5 doses a week for 4 weeks (reference value: 52 +/- 6.2 U/ml). The class given is organism-based. Also noted: route subcutaneous. Conditions: in vivo, 672 h.
Data set [17] concerns Leishmania amazonensis. Put plainly: Antileishmanial activity against Leishmania amazonensis infected in CBA/J mouse assessed as reduction of lesion size at 24 mg/kg/day, sc administered 4 weeks after infection 5 dose in a week for 4 weeks measured after 12 weeks. The class given is functional, organism-based. In short, it runs like this: as §3
For data set [18], the system named is Mus musculus. The data set is described as follows: Toxicity in CBA/J mouse assessed as change in lymphocytes count at 24 mg/kg/day, sc administered 5 doses a week for 4 weeks (reference value: 75%). The class given is organism-based. Further details: route subcutaneous. The settings on record: in vivo, 672 h. In short, it runs like this:
as §5

Data set [19] has as its system Mus musculus. The data set is described as follows: Toxicity in CBA/J mouse assessed as change in alanine aminotransferase level at 24 mg/kg/day, sc administered 5 doses a week for 4 weeks (reference value: 52 +/- 6.2 U/ml). Further details: route subcutaneous. The class given is organism-based. The settings on record: in vivo, 672 h.
Data set [20] deals with Leishmania amazonensis. Put plainly: Antileishmanial activity against Leishmania amazonensis infected in CBA/J mouse assessed as reduction of parasite loads in spleen at 24 mg/kg/day, sc administered 4 weeks after infection 5 dose in a week for 4 weeks measured after 12 weeks. The class given is functional, organism-based. In short, it runs like this:
as §4

For data set [21], the system named is Mus musculus. Put plainly: Toxicity in CBA/J mouse assessed as change in monocytes count at 24 mg/kg/day, sc administered 5 doses a week for 4 weeks (reference value: 5%). The class given is organism-based. Also noted: route subcutaneous. The settings on record: in vivo, 672 h. In short, it runs like this:
as §5

Data set [22] concerns Mus musculus. The data set is described as follows: Toxicity in CBA/J mouse assessed as change in aspartate aminotransferase level at 24 mg/kg/day, sc administered 5 doses a week for 4 weeks (reference value: 51 +/- 6.8 U/ml). The class given is organism-based. Further details: route subcutaneous. Conditions: in vivo, 672 h.
For data set [23], the system named is Mus musculus. Put plainly: Toxicity in CBA/J mouse assessed as change in white blood cell count at 24 mg/kg/day, sc administered 5 doses a week for 4 weeks (reference value: 14 x 10^3 ul). The class given is organism-based. Conditions: in vivo, 672 h. Also noted: route subcutaneous. The essentials: as §5
Data set [24] deals with Mus musculus. Put plainly: Toxicity in CBA/J mouse assessed as change in neutrophils count at 24 mg/kg/day, sc administered 5 doses a week for 4 weeks (reference value: 19%). The class given is organism-based. Also noted: route subcutaneous. Conditions: in vivo, 672 h. The essentials:
as §5

Data set [25] concerns Leishmania amazonensis. Put plainly: Antileishmanial activity against Leishmania amazonensis infected in CBA/J mouse assessed as reduction of foot-pad thickness at 24 mg/kg/day, sc administered 4 weeks after infection 5 dose in a week for 4 weeks measured after 12 weeks. The class given is functional, organism-based. The essentials: as §3
For data set [26], the system named is Mus musculus. Put plainly: Toxicity in CBA/J mouse assessed as change in body weight at 24 mg/kg/day, sc administered 5 doses a week for 4 weeks (reference value: 25 g). The class given is organism-based. Further details: route subcutaneous. The settings on record: in vivo, 672 h.
Data set [27] concerns Leishmania amazonensis. The data set is described as follows: Antileishmanial activity against Leishmania amazonensis infected in CBA/J mouse assessed as reduction of parasite loads in popliteal lymph nodes at 24 mg/kg/day, sc administered 4 weeks after infection 5 dose in a week for 4 weeks measured after 12 weeks. The class given is functional, organism-based. Conditions: Popliteal lymph node. The essentials:
as §4

The source made the active and inactive calls. No cut-off for these calls is given here.

As for MEGLUMINE ANTIMONATE, the outcome in the data set with Leishmania amazonensis [1], in the data set on Leishmania amazonensis [3] and in the data set on Leishmania amazonensis [4] was Active. Also, the result in the data set on Leishmania amazonensis [2] was inactive.

For the compound `COc1ccc(/C=C/c2sc(Nc3ccccc3)n[n+]2-c2ccccc2)cc1.[Cl-]`, the outcome in the data set with Leishmania amazonensis [5], in the data set with Leishmania amazonensis [6], in the data set on Leishmania amazonensis [8], in the data set on Leishmania amazonensis [12] and with Leishmania amazonensis [15] was Active. Further, the Activity in the data set with Mus musculus [7] is recorded as 25%; in the data set with Mus musculus [9], 69%; in the data set on Mus musculus [10], 12 ×10³ /uL; in the data set on Mus musculus [11] it was 53 U/ml; in the data set on Mus musculus [13], 5%; in the data set on Mus musculus [14] it was 27 g. In addition, in the data set with Mus musculus [16], the Activity amounted to 57 U/ml.

As to `C(=C\c1sc(Nc2ccccc2)n[n+]1-c1ccccc1)/c1ccccc1.[Cl-]`, the outcome with Leishmania amazonensis [8], in the data set with Leishmania amazonensis [20], in the data set on Leishmania amazonensis [25] and in the data set on Leishmania amazonensis [27] was Active. Further, in the data set with Leishmania amazonensis [17], the result was inactive. Further, the Activity in the data set on Mus musculus [18] stood at 70%; with Mus musculus [19], 58 U/ml; in the data set with Mus musculus [21], 5%; in the data set on Mus musculus [22], 48 U/ml; in the data set on Mus musculus [23], 12 ×10³ /uL; in the data set with Mus musculus [24], 24%. In the data set with Mus musculus [26], the Activity was determined as 26 g.
